Assay results: ChEMBL document CHEMBL1142984, “Stabilization of G-quadruplex DNA and down-regulation of oncogene c-myc by quindoline derivatives” (J Med Chem, 2007)
Active and inactive are the calls of the source. The calls are words filed in the database; no cut-off is given here.

Assays:
[1] = Inhibition of Pu27-13, 14 oligomer hybridization with Pu27rev at 36 uM by PCR stop assay
How it was run: (§1)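 Test oligomer plus complementary strand ([…]) in 1×PCR buffer with 0.16 mM dNTP, 2.5 U Taq and derivative […]. Cycling: 94 C 3 min, then 30 cycles of 94 C 30 s, 58 C 30 s, 72 C 30 s. Products run on 15% nondenaturing polyacrylamide in 1×TBE, silver stained; quadruplex stabilization blocks extension.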

[2] = Inhibition of Pu27 oligomer hybridization with Pu27rev at 18 uM by PCR stop assay; how it was run: as §1
[3] = Stabilization of Pu27 oligomer by inducing G-quadruplex formation assessed as inhibition of hybridization with Pu27rev by PCR stop assay; how it was run: as §1
HepG2 [4] = assay: Growth inhibition in HepG2 cells after 5 days; format: functional, cell-based; settings: Homo sapiens, HepG2, 120 h
How it was run: (§2)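 Hep G2 cells in RPMI-1640 with 10% FBS at 37 C, 5% CO2. About 5000 cells seeded; compound ([…], freshly dissolved) added 24 h after plating and re-added at day 5. Cell counts and viability by trypan blue exclusion daily, days 1 to 8. IC50 calculated at days 5 and 7 of treatment.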

HepG2 [5] = assay: Inhibition of c-myc expression in HepG2 cells at 50 uM; format: functional, cell-based; settings: Homo sapiens
How it was run: (§3)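 About 5 × 10^5 Hep G2 cells seeded, treated 24 h after plating with derivative (6.25 to 100 µM) for 24 h. Total RNA extracted and reverse transcribed at 42 C for 60 min. PCR used […], 500 µM dNTPs, 36 cycles (95/50/72 C, 1 min each). Products read on 1.5% agarose against β-actin.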

Ramos = assay: Inhibition of c-myc expression in Ramos cells at 10 uM; format: functional, cell-based; settings: Homo sapiens
How it was run: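 Ramos cells (about 1 × 105 seeded) treated with derivative at […] and harvested 24 h later alongside untreated cells. RNA reverse transcribed at 42 C for 60 min. PCR used […], 36 cycles (95/50/72 C, 1 min each). Products resolved on 1.5% agarose.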

HepG2 [6] = assay: Growth inhibition in HepG2 cells after 7 days; format: functional, cell-based; settings: Homo sapiens, HepG2, 168 h; how it was run: as §2
[7] = Inhibition of Pu27 oligomer hybridization with Pu27rev at 6 uM by PCR stop assay; how it was run: as §1
[8] = Inhibition of Pu27 oligomer hybridization with Pu27rev at 36 uM by PCR stop assay; how it was run: as §1
HepG2 [9] = assay: Inhibition of c-myc expression in HepG2 cells at 100 uM; format: functional, cell-based; settings: Homo sapiens; how it was run: as §3

| SMILES | Activity [1] | Activity [2] | Activity [3] | IC50 (HepG2 [4]) [nM] | Activity (HepG2 [5]) | Activity (Ramos) | IC50 (HepG2 [6]) [nM] | Activity [7] | Activity [8] | Activity (HepG2 [9]) |
| --- | --- | --- | --- | --- | --- | --- | --- | --- | --- | --- |
| CN(C)CCNc1c2ccccc2nc2c1oc1ccccc12 | inactive | Active | Active | – | – | – | – | – | – | – |
| CCN(CC)CCNc1c2ccccc2nc2c1oc1ccccc12 | inactive | Active | Active | – | – | – | – | – | – | – |
| CCN(CC)CCNc1c2ccccc2nc2c1[nH]c1ccccc12 | inactive | – | Active | 200 | Active | Active | 300 | Active | – | – |
| OCCCNc1c2ccccc2nc2c1[nH]c1ccccc12 | inactive | – | Active | 1000 | – | Active | 1300 | – | Active | Active |
| OCCNc1c2ccccc2nc2c1[nH]c1ccccc12 | inactive | – | Active | – | – | – | – | – | Active | – |
| OCCCNc1c2ccccc2nc2c1oc1ccccc12 | inactive | – | Active | – | – | – | – | – | Active | – |
| CN(C)CCCNc1c2ccccc2nc2c1[nH]c1ccccc12 | inactive | Active | Active | – | – | – | – | – | – | – |
| CN(C)CCNc1c2ccccc2nc2c1[nH]c1ccccc12 | inactive | Active | Active | – | – | – | – | – | – | – |
| CN(C)CCCNc1c2ccccc2nc2c1oc1ccccc12 | inactive | Active | Active | – | – | – | – | – | – | – |
| OCCNc1c2ccccc2nc2c1oc1ccccc12 | inactive | – | Active | – | – | – | – | – | Active | – |
